Shown is part of a subset that was picked to be rich in hits.
NOD2-RIPK2 inh = NOD2-RIPK2 protein interaction inhibition; CHO BLA complementation NOD2-RIPK2, CCF4 ratio; inhibition, % at 4.98 µM; 360,000 tested, 0.38% active; O43353; AID 624267; in the data active = inhibition above about 21%;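 also: 0% = vehicle only and 100% = reference blocker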
UPR CHOP act = apoptotic UPR (CHOP) activation | activation, % at 10 µM | CHO-CHOP luciferase reporter, luminescence; percent of tunicamycin response over DMSO baseline | 330,000 tested, 0.34% active;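 active = at 10 µM dose, activation of 40% or more, normalized to positive control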;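 also: 100% = tunicamycin at 10 µg/mL and 0% = DMSO alone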
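Assay system: CHO-CHOP cells, stable luciferase reporter of PERK-eIF2a-CHOP signalling / Buffer or medium: F12 plus 10% serum / Compound dosing: one dose, 10 µM in 0.5% DMSO / Times: 6 h compound treatment, 37 °C / Technique: luciferase luminescence / Read-out: % reporter activation, DMSO baseline versus tunicamycin full activation / Benchmarks: tunicamycin and DMSO controls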
TLR9-MyD88 block = TLR9-MyD88 interaction inhibition | inhibition, % at 4.98 µM | CHO BLA complementation TLR9-MyD88, CCF4 FRET ratio | 340,000 tested, 0.21% active;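 active = inhibition above the mean over all tested compounds plus 3 SD, cut at about 21% in these data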;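 also: 0% = DMSO only wells and 100% = clavulanate BLA inhibitor control wells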
TLR4-MyD88 BLA = TLR4-MyD88 interaction inhibition in cells; HeLa CL3-4 TLR4/MyD88 BLA complementation, FRET ratio; inhibition, % at 8.4 µM; 200,000 tested, 0.18% active; AID 861; in the data active = inhibition above about 25%;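 also: 0% = vehicle and 100% = reference inhibitor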
Target sequence (O00206 whole entry, looked up): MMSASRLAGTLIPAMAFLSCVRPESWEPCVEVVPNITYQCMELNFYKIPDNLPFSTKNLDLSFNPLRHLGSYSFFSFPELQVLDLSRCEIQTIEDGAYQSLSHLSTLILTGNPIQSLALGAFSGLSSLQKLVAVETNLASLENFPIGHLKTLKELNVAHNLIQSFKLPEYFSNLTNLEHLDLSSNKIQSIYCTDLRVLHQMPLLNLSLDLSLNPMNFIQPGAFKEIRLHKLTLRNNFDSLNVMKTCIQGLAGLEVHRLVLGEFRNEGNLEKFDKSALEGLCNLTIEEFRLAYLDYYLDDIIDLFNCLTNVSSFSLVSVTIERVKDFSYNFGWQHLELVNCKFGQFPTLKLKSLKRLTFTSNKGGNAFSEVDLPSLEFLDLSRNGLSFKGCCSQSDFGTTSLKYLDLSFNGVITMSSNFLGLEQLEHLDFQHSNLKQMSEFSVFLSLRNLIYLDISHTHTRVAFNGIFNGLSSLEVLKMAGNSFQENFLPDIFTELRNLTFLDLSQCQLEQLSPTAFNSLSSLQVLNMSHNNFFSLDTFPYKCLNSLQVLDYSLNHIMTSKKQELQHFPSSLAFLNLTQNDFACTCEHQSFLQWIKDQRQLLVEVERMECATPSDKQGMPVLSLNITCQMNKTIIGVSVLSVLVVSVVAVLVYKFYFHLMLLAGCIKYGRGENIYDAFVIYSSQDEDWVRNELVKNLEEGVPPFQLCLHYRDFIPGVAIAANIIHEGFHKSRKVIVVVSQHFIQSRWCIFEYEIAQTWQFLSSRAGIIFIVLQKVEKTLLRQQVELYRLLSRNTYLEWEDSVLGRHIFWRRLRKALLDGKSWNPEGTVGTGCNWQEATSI
Target sequence (Q99836 whole entry, looked up): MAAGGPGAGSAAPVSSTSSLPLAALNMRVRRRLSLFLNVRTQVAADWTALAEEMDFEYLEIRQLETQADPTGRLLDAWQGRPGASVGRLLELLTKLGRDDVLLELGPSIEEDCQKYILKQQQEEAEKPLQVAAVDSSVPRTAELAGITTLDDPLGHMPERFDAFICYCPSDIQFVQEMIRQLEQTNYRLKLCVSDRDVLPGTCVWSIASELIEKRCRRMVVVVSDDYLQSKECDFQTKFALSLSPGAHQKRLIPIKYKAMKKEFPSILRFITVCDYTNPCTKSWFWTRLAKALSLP
XBP1 UPR activ = activators of adaptive arm of unfolded protein response (XBP1). CHO-XBP1 luciferase reporter, IRE1-XBP1 UPR activation, luminescence; percent of tunicamycin response, DMSO as zero. activation, % at 20 µM. 330,000 tested, 0.33% active;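 active = versus positive control, 20 µM dose yields 30% or more activation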;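 also: 100% = tunicamycin at 10 µg/mL and 0% = DMSO only wells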
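Material: IRE1-XBP1 luciferase reporter CHO line / Quantity: one thousand reporter cells per well / Buffer or medium: F12 with 10% serum / Compound: 20 µM single concentration, DMSO 1% / Times: 6 h treatment, 37 °C / Detection: Steady-Glo luciferase glow luminescence, 10 min after reagent addition / Benchmarks: tunicamycin high, DMSO low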
CHOP inh = CHOP inhibition in unfolded protein response; CHO-K1 CHOP-promoter luciferase, tunicamycin-induced, 15-18 h; 220,000 tested, 3.8% active; inhibition, % at 10 µM;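 active = compounds that reduced the stress-induced luciferase reporter signal by more than about 70% of percent inhibition, limit read from the data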;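 also: 0% = tunicamycin plus vehicle and 100% = wells without tunicamycin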
TLR9-MyD88 cf = TLR9-MyD88 interaction inhibition, confirmation. CHO TLR9/MyD88 BLA complementation, CCF4 FRET ratio. inhibition, % at 4.98 µM. shares compounds with TLR9-MyD88 block. 680 tested, 51% active. AID 540250;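 active = mean inhibition across three repeats above about 21% taken from the earlier screen, limit read from the data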;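 also: blue over green emission ratio reports constitutive TLR9 MyD88 association via BLA complementation; 0% = DMSO vehicle wells and 100% = clavulanate BLA inhibitor wells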
BLA counter-1 = beta-lactamase reporter inhibition, counter-screen artifact; CHO-BLA cells, CCF4 FRET ratio, BLA reporter; shares compounds with TLR9-MyD88 block; inhibition, % at 4.98 µM; AID 540251; 680 tested, 7% active;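 active = mean inhibition above a 50% cutoff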;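 also: counterscreen of TLR9-MyD88 hits on CMV-driven BLA in CHO-K1 cells; 0% = DMSO alone and 100% = clavulanate blocking BLA; higher means less blue over green ratio so more BLA blockade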
TLR9 CHO tox = counter-screen for TLR9-MyD88 inhibitors: cytotoxicity in CHO cells; shares compounds with TLR9-MyD88 block; luminescence; inhibition, % at 4.98 µM; 680 tested, 39% active; AID 588336; in the data active = inhibition above about 11%
NOD2 RIPK2 conf = NOD2-RIPK2 interaction inhibition confirmed; 1,200 tested, 70% active; inhibition, % at 4.98 µM; AID 624370; shares compounds with NOD2-RIPK2 inh; CHO cells, NOD2-RIPK2 BLA complementation, CCF4 FRET;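 active = mean inhibition across replicates above a set limit taken from the earlier primary screen, cut at about 21% in these data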;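 also: 0% = DMSO-only wells and the high end = clavulanate BLA-blocked wells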
BLA counter-2 = hits BLA reporter in NOD2-RIPK2 inhibitor counterscreen; shares compounds with NOD2-RIPK2 inh; CHO BLA reporter, CCF4 FRET ratio; inhibition, % at 4.98 µM; 1,200 tested, 57% active;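 active = mean inhibition above the low-control mean inhibition plus three low-control SD, cut at about 11% in these data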;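 also: 0% = DMSO only wells and 100% = clavulanate high control wells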
Starred values were filed as active, the others as inactive.

Screening CCC(=O)Nc1ccc2oc(-c3cccnc3)nc2c1 returned NOD2-RIPK2 inh 14, UPR CHOP act 2, TLR9-MyD88 block -6, XBP1 UPR activ -1 and CHOP inh -31.
Screening OCCN1CCN(CC(O)COc2ccc(C34CC5CC(CC(C5)C3)C4)cc2)CC1 (centres undefined) returned NOD2-RIPK2 inh 5, UPR CHOP act 7, TLR9-MyD88 block 22*, TLR4-MyD88 BLA -4, XBP1 UPR activ 28, CHOP inh 15, TLR9-MyD88 cf 5, BLA counter-1 5 and TLR9 CHO tox 40*.
`Cc1ccc(S(=O)(=O)N(C)c2cc(S(=O)(=O)Nc3ccncc3)c(C)cc2C)cc1` gave NOD2-RIPK2 inh 13, UPR CHOP act 0, TLR9-MyD88 block 29*, TLR4-MyD88 BLA 0, XBP1 UPR activ -2, CHOP inh 28, TLR9-MyD88 cf 3, BLA counter-1 9 and TLR9 CHO tox 0.
Screening O=C(Nc1cccc(F)c1)NC1(C(=O)N2CCOCC2)CCCCC1 returned NOD2-RIPK2 inh 9, UPR CHOP act 1, TLR9-MyD88 block -4, TLR4-MyD88 BLA 3, XBP1 UPR activ 5 and CHOP inh 0.
Screening COCCn1c2nc(=O)n(-c3ccccc3)c(=O)c-2nc2ccccc21 returned NOD2-RIPK2 inh 36*, TLR9-MyD88 block 23*, TLR9-MyD88 cf 10, BLA counter-1 14, TLR9 CHO tox 2, NOD2 RIPK2 conf 32* and BLA counter-2 32*.
O=C1c2ccccc2NC(c2ccc(-c3ccc(C(F)(F)F)cc3)o2)N1O (centres undefined) was read as NOD2-RIPK2 inh 4, UPR CHOP act -1, TLR9-MyD88 block 24*, XBP1 UPR activ 1, TLR9-MyD88 cf 4, BLA counter-1 5 and TLR9 CHO tox 41*.
Screening CCCCCC(=O)N=Nc1c(O)[nH]c2ccc([N+](=O)[O-])cc12 returned NOD2-RIPK2 inh active, UPR CHOP act 2, TLR9-MyD88 block 23*, TLR4-MyD88 BLA -5, XBP1 UPR activ 0, CHOP inh 11, TLR9-MyD88 cf -1, BLA counter-1 3, TLR9 CHO tox 0, NOD2 RIPK2 conf -2 and BLA counter-2 -1.
For O=C(c1ccc(=O)[nH]c1)N1CCN(S(=O)(=O)c2ccccc2)CC1 the results were NOD2-RIPK2 inh 3, UPR CHOP act -1, TLR9-MyD88 block 0 and XBP1 UPR activ -7.
For COc1ccc(C[C@@H]2OC3(C=CC(=O)C=C3)O[C@H]2Cc2ccc(OC)cc2)cc1 the results were NOD2-RIPK2 inh 92*, TLR9-MyD88 block 39*, TLR9-MyD88 cf 44*, BLA counter-1 33, TLR9 CHO tox 98*, NOD2 RIPK2 conf 93* and BLA counter-2 38*.
For COc1cccc(CN2C(=O)c3cccc(N)c3C2=O)c1 the results were NOD2-RIPK2 inh 36*, UPR CHOP act -1, TLR9-MyD88 block 28*, TLR4-MyD88 BLA 23, XBP1 UPR activ 3, CHOP inh 14, TLR9-MyD88 cf 11, BLA counter-1 17, TLR9 CHO tox -2, NOD2 RIPK2 conf 38* and BLA counter-2 47*.
`CCOc1cc(C2NN=C(c3ccc(C)cc3)S2)ccc1O` (centres undefined) gave NOD2-RIPK2 inh 15, TLR9-MyD88 block 21*, TLR4-MyD88 BLA 6, CHOP inh -50, TLR9-MyD88 cf 11, BLA counter-1 10 and TLR9 CHO tox 10.
`O=C(O)c1ccc(/C=C/c2ccc3cccc(O)c3n2)cc1` gave NOD2-RIPK2 inh -10, UPR CHOP act 4, TLR9-MyD88 block -7, TLR4-MyD88 BLA -11, XBP1 UPR activ -2 and CHOP inh -3.
For Cc1ccc(-n2cc(CNCCCn3ccnc3C)c(-c3ccc(F)cc3)n2)cc1 the results were NOD2-RIPK2 inh 2, UPR CHOP act 1, TLR9-MyD88 block -3, TLR4-MyD88 BLA -9, XBP1 UPR activ 2 and CHOP inh -23.
For Cc1ccc(-n2c(SCC(N)=O)nnc2-c2ccc(S(=O)(=O)N3CCCCC3)cc2)c(C)c1 the results were NOD2-RIPK2 inh 8, UPR CHOP act -2, TLR9-MyD88 block -8, TLR4-MyD88 BLA -10, XBP1 UPR activ 0 and CHOP inh 31.
NC(=O)C1CCN(c2ccc3c(c2)S(=O)(=O)c2ccccc2C3=O)CC1 was read as NOD2-RIPK2 inh 1, UPR CHOP act 2, TLR9-MyD88 block 23*, XBP1 UPR activ 12, TLR9-MyD88 cf 6, BLA counter-1 5 and TLR9 CHO tox 0.
For OCCCc1nc2n(n1)C(c1ccccc1)C=C(c1ccc(F)cc1)N2 (centres undefined) the results were NOD2-RIPK2 inh 51*, UPR CHOP act 2, TLR9-MyD88 block 39*, TLR4-MyD88 BLA 5, XBP1 UPR activ 0, CHOP inh -1, TLR9-MyD88 cf 21*, BLA counter-1 24, TLR9 CHO tox 3, NOD2 RIPK2 conf 40* and BLA counter-2 45*.
For CC1CCN(c2ccc3c(c2)S(=O)(=O)c2cccc(C(=O)NCc4cccc(F)c4)c2C3=O)CC1 the results were NOD2-RIPK2 inh 16, UPR CHOP act 5, TLR9-MyD88 block 10 and XBP1 UPR activ -2.
`COc1cc(NS(=O)(=O)c2ccc(C)cc2)c2ncccc2c1` gave NOD2-RIPK2 inh 51*, UPR CHOP act 111*, TLR9-MyD88 block 22*, TLR4-MyD88 BLA 22, XBP1 UPR activ -4, TLR9-MyD88 cf 18, BLA counter-1 10, TLR9 CHO tox 102*, NOD2 RIPK2 conf 45* and BLA counter-2 11*.
